Measured values from different studies.
Compare with care: the assays were run in different laboratories.
Target: Tyrosine-protein kinase Yes (YES1, Homo sapiens, UniProt P07947)

| SMILES | assay | setting | measurement | result |
| --- | --- | --- | --- | --- |
| Cn1cncc1[C@@](O)(COc1ccc(C#N)cc1-c1ccc(OC(F)(F)F)cc1)c1ccc(C#N)cc1 | cell-free assay, competition with immobilised ligand | 1 µM | remaining binding | 100% |
| C#Cc1n[nH]c2c(-c3cn([C@@H](C)c4ccccn4)c(=O)[nH]c3=O)cc(F)cc12 | enzyme activity, inhibitor | 0.1 µM | inhibition | -3.4% |
| O=c1[nH]c2ccccc2n1C1CCN(Cc2ccc(-c3[nH]c4cc5ncnc5cc4nc3-c3ccccc3)cc2)CC1 | cell-free assay | 0.5 µM | remaining signal | 90.8% |
| Nc1ncc(-c2nc(N3CCOCC3)nc(N3CCOCC3)n2)c(C(F)F)n1 | binding, competition with immobilised ligand | 10 µM | remaining binding | 80% |
| Cn1cc(-c2cc(F)cc(N3CCn4c(cc5c4CCCC5)C3=O)c2CO)cc(Nc2ccc(N3CCN(C4COC4)CC3)cn2)c1=O | enzyme activity, inhibitor | 0.1 µM | inhibition | 11% |
| Cc1nn(C)cc1-c1nc2c(N3CCN(Cc4ccc(Cl)cc4)CC3)c(Cl)cnc2[nH]1 | binding, competition with immobilised ligand | 1 µM | remaining binding | 96% |
| COc1ncccc1-c1cnn2ccc(N3CCN(C(=O)OC(C)C)CC3)nc12 | binding, competition with immobilised ligand | 1 µM | remaining binding | 100% |
| CC(C)(C)c1cc(C=C(C#N)C#N)cc(Br)c1O | enzyme activity, inhibitor | 0.5 µM | remaining activity | 83% |
